Measurements: ChEMBL document CHEMBL5608194, “Novel neuroprotective 5,6-dihydropyrido[2',1':2,3]imidazo[4,5-c]quinoline derivatives acting through cholinesterase inhibition and CB2 signaling modulation” (Eur J Med Chem, 2024)
Active and inactive are the calls of the source. The calls are words filed in the database; no cut-off is given here.

Tests used:
SH-SY5Y [1] = test: Inhibition of MPP+ induced mitochondrial superoxide radical production in human SH-SY5Y cells at 1 uM incubated for 24 hrs by MitoSOX staining based microplate reader assay (reference value: 100%); assay type: functional
Summary of the method: (§1)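 Neuron-like SH-SY5Y (20 000 cells/well) co-treated with 5 mM MPP+ and compound for 24 h; plates centrifuged, medium replaced by 5 μM MitoSOX in HBSS, 30 min at 37 °C, fluorescence 500/580 nm; MPP+ signal set to 100 %; triplicates on at least four independent days.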

SH-SY5Y [2] = test: Cytotoxicity against human SH-SY5Y cells assessed as cell death at 10 uM incubated for 72 hrs by propidium iodide staining based fluorescence assay; assay type: toxicity
Summary of the method: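 SH-SY5Y differentiated to neuron-like phenotype with 10 μM all-trans retinoic acid for 48 h, 20 000 cells/well. Compounds from DMSO stocks (DMSO ≤0.5 %) added, then 72 h exposure. Control wells lysed with 1 % Triton X-100 for 1 min, then all wells stained with propidium iodide for fluorescence read-out. Dead-cell proportion expressed relative to Triton X-100-treated control.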

SH-SY5Y [3] = test: Neuroprotective activity against ATRA-differentiated and 3-NPA induced cell death in human SH-SY5Y cells assessed as cell death at 0.1 uM incubated for 48 hrs by propidium iodide staining based fluorescence assay (reference value: 100%); assay type: functional
Summary of the method: (§2)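 ATRA-differentiated SH-SY5Y co-treated with compound and 20 mM 3-nitropropionic acid for 48 h; cell death by propidium iodide fluorescence, 3-NPA-treated signal set to 100 %.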

SH-SY5Y [4] = test: Neuroprotective activity against ATRA-differentiated and 3-NPA induced cell death in human SH-SY5Y cells assessed as cell death at 1 uM incubated for 48 hrs by propidium iodide staining based fluorescence assay (reference value: 100%); assay type: functional; summary of the method: as §2
SH-SY5Y [5] = test: Neuroprotective activity against ATRA-differentiated and 3-NPA induced cell death in human SH-SY5Y cells assessed as cell death at 10 uM incubated for 48 hrs by propidium iodide staining based fluorescence assay (reference value: 100%); assay type: functional; summary of the method: as §2
SH-SY5Y [6] = test: Neuroprotective activity against ATRA-differentiated and MPP+ induced cell death in human SH-SY5Y cells assessed as cell death at 0.1 uM incubated for 24 hrs by propidium iodide staining based fluorescence assay (reference value: 100%); assay type: functional
Summary of the method: (§3)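 ATRA-differentiated SH-SY5Y co-treated with compound and 5 mM MPP+ for 24 h; cell death by propidium iodide fluorescence, MPP+-treated signal set to 100 %.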

SH-SY5Y [7] = test: Neuroprotective activity against ATRA-differentiated and MPP+ induced cell death in human SH-SY5Y cells assessed as cell death at 1 uM incubated for 24 hrs by propidium iodide staining based fluorescence assay (reference value: 100%); assay type: functional; summary of the method: as §3
SH-SY5Y [8] = test: Neuroprotective activity against ATRA-differentiated and MPP+ induced cell death in human SH-SY5Y cells assessed as cell death at 10 uM incubated for 24 hrs by propidium iodide staining based fluorescence assay (reference value: 100%); assay type: functional; summary of the method: as §3
SH-SY5Y [9] = test: Neuroprotective activity against ATRA-differentiated and MPP+ induced cell death in human SH-SY5Y cells assessed as cell death at 1 uM by LDH release assay (reference value: 100%); assay type: functional
Summary of the method: (§4)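 ATRA-differentiated SH-SY5Y co-treated with 5 mM MPP+ and compound; cell death by commercial LDH release kit; MPP+ value set to 100 %; triplicates on at least three independent days.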

SH-SY5Y [10] = test: Neuroprotective activity against MPP+ induced cell death in human SH-SY5Y cells assessed as cell death at 1 uM by YOPRO-1 staining based assay; assay type: functional
Summary of the method: (§5)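 Neuron-like SH-SY5Y co-treated with compound and 5 mM MPP+ for 24 h; centrifuged at 500 × g, medium replaced by 1 μM YO-PRO1 in PBS for 15 min at room temperature; fluorescence 488/530 nm; MPP+ signal set to 100 %; triplicates on at least three independent days.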

SH-SY5Y [11] = test: Neuroprotective activity against MPP+ induced cell death in human SH-SY5Y cells assessed as cell death at 1 uM incubated for 24 hrs by Cas-3, 7 staining based assay; assay type: functional
Summary of the method: (§6)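 Caspase-3/7 activation with Ac-DEVD-AFC substrate after 24 h co-treatment of neuron-like SH-SY5Y with compound and 5 mM MPP+; MPP+ signal set to 100 %; triplicates on at least three independent days.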

SH-SY5Y [12] = test: Inhibition of MPP+ induced superoxide radical production in human SH-SY5Y cells at 1 uM incubated for 24 hrs by microplate reader assay (reference value: 100%); assay type: functional
Summary of the method: (§7)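 Neuron-like SH-SY5Y co-treated with 5 mM MPP+ and compound for 24 h; centrifuged at 500 × g, medium replaced with 10 μM dihydroethidium in PBS for 30 min, fluorescence 500/580 nm; MPP+ signal set to 100 %; triplicates on at least four independent days.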

SH-SY5Y [13] = test: Inhibition of MPP+ induced mitochondrial depolarization in human SH-SY5Y cells at 1 uM incubated for 2 hrs by JC10 staining based confocal laser scanning microscopy; assay type: functional
Summary of the method: (§8)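 ATRA-differentiated SH-SY5Y co-treated with 5 mM MPP+ and compound for 2 h; mitochondrial membrane potential by JC10 ratiometric red/green signal (plate) and confocal imaging of JC10-stained cells (50 000 cells/well slides); DMSO control set to 100 %; triplicates on three independent days.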

Acetylcholinesterase = Acetylcholinesterase (Electrophorus electricus, UniProt O42275); test: Inhibition of electric eel AChE using acetylthiocholine as substrate by Ellman's method
Sequence of Acetylcholinesterase (O42275 whole entry): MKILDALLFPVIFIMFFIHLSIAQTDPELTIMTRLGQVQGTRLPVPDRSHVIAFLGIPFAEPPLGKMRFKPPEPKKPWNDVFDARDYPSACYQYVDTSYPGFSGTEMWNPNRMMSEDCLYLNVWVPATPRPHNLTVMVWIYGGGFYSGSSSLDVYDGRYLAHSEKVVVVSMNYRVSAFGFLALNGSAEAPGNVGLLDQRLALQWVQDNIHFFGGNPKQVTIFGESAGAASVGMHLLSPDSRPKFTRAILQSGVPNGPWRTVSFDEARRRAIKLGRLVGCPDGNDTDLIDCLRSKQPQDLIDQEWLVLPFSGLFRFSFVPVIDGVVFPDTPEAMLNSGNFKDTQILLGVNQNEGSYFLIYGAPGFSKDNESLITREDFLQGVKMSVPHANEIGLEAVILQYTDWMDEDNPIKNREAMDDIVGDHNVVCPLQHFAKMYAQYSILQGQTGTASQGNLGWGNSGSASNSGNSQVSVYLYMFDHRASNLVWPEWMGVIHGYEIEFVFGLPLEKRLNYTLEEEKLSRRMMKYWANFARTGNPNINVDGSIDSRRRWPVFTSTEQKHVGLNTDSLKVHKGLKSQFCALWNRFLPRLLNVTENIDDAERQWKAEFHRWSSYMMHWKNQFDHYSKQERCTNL

Cholinesterase = Cholinesterase (Equus caballus, UniProt P81908); test: Inhibition of equine serum BChE using butyrylthiocholine as substrate by Ellman's method
Sequence of Cholinesterase (P81908 whole entry): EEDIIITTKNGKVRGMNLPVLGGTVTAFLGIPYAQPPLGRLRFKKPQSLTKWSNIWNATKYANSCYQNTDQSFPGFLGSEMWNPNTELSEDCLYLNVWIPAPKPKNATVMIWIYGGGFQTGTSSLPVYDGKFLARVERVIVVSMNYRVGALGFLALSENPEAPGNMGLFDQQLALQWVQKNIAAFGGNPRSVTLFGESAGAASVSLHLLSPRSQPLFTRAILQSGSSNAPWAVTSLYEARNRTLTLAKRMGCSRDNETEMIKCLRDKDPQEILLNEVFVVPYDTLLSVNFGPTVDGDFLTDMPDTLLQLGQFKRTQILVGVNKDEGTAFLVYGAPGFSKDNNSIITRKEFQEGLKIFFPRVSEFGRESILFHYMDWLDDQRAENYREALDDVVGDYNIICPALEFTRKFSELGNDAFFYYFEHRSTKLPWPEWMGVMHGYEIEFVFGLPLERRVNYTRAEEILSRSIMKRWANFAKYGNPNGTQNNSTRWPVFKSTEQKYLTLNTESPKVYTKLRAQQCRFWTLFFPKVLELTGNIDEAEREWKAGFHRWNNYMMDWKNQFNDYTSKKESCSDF
Summary of the method: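 Equine serum BChE (0.2 U/mL final) with 40 μM butyrylthiocholine and 100 μM DTNB, modified Ellman spectrophotometry; compounds from DMSO diluted in water, five inhibitor concentrations; IC50 from regression of v0/vi versus inhibitor concentration; triplicate.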

[14] = Selectivity index, ratio of IC50 for electric eel AChE to IC50 for equine serum BChE
Summary of the method: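 Ratio of IC50 values from modified Ellman spectrophotometric assays with electric eel AChE and equine serum BChE. Each used enzyme at 0.2 U/mL final, acetylthiocholine or butyrylthiocholine at 40 μM, and DTNB at 100 μM. Inhibitors were dissolved in DMSO, diluted in water, and tested at five concentrations in triplicate. IC50 came from regression of v0/vi against inhibitor concentration.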

SH-SY5Y [15] = test: Inhibition of MPP+ induced mitochondrial superoxide radical production in human SH-SY5Y cells at 10 uM incubated for 24 hrs by MitoSOX staining based microplate reader assay (reference value: 100%); assay type: functional; summary of the method: as §1
SH-SY5Y [16] = test: Neuroprotective activity against ATRA-differentiated and MPP+ induced cell death in human SH-SY5Y cells assessed as cell death at 10 uM by LDH release assay (reference value: 100%); assay type: functional; summary of the method: as §4
SH-SY5Y [17] = test: Neuroprotective activity against MPP+ induced cell death in human SH-SY5Y cells assessed as cell death at 10 uM by YOPRO-1 staining based assay; assay type: functional; summary of the method: as §5
SH-SY5Y [18] = test: Neuroprotective activity against MPP+ induced cell death in human SH-SY5Y cells assessed as cell death at 10 uM incubated for 24 hrs by Cas-3, 7 staining based assay; assay type: functional; summary of the method: as §6
SH-SY5Y [19] = test: Neuroprotective activity against MPP+ induced cell death in human SH-SY5Y cells assessed as decrease in PARP1 cleavage at 1 to 10 uM incubated for 24 hrs by immunoblotting analysis; assay type: functional, cell-based; details: dose 1-10 µM
SH-SY5Y [20] = test: Inhibition of MPP+ induced superoxide radical production in human SH-SY5Y cells at 10 uM incubated for 24 hrs by microplate reader assay (reference value: 100%); assay type: functional; summary of the method: as §7
SH-SY5Y [21] = test: Inhibition of MPP+ induced superoxide radical production in ATRA-differentiated human SH-SY5Y cells at 10 uM incubated for 24 hrs by MitoSOX staining based confocal laser scanning microscopy; assay type: functional, cell-based
Summary of the method: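 50 000 cells seeded on chamber slides, ATRA-differentiated, co-treated with 5 mM MPP+ and compound for 24 h, then stained with MitoSOX and imaged by confocal laser-scanning microscopy (63× objective).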

SH-SY5Y [22] = test: Inhibition of MPP+ induced mitochondrial depolarization in human SH-SY5Y cells at 10 uM incubated for 2 hrs by JC10 staining based confocal laser scanning microscopy; assay type: functional; summary of the method: as §8
SH-SY5Y [23] = test: Inhibition of MPP+ induced Akt phosphorylation at Ser473 residues in human SH-SY5Y cells at 1 to 10 uM incubated for 24 hrs by Western blotting analysis; assay type: cell-based; details: dose 1-10 µM
Summary of the method: (§9)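 ATRA-differentiated neuron-like SH-SY5Y co-treated with 5 mM MPP+ and compound for 24 h, lysed in RIPA buffer, SDS-PAGE, transfer to nitrocellulose, immunoblot for p-Akt (Ser473) and ERK1/2; HSP90 and β-actin loading controls; ECL chemiluminescence imaged by CCD camera.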

[24] = biological target: Mitogen-activated protein kinase; ERK1/ERK2 (Homo sapiens) (UniProt P27361+P28482); test: Inhibition of MPP+ induced ERK1/2 phosphorylation in human SH-SY5Y cells at 1 to 10 uM incubated for 24 hrs by Western blotting analysis; assay type: cell-based; details: dose 1-10 µM; summary of the method: as §9
Sequence of Mitogen-activated protein kinase; ERK1/ERK2 (Homo sapiens) (P27361 whole entry, looked up): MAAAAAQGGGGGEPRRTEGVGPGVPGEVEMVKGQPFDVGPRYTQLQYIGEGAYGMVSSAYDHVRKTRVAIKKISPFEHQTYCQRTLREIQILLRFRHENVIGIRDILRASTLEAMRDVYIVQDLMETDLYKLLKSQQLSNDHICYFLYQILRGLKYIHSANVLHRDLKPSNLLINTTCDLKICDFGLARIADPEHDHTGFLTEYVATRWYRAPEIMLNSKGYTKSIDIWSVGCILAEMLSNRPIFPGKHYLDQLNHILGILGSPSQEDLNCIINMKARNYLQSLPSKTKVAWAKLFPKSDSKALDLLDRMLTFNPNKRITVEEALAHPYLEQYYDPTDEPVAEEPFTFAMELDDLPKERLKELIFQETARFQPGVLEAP
Sequence of Mitogen-activated protein kinase; ERK1/ERK2 (Homo sapiens) (P28482 whole entry, looked up): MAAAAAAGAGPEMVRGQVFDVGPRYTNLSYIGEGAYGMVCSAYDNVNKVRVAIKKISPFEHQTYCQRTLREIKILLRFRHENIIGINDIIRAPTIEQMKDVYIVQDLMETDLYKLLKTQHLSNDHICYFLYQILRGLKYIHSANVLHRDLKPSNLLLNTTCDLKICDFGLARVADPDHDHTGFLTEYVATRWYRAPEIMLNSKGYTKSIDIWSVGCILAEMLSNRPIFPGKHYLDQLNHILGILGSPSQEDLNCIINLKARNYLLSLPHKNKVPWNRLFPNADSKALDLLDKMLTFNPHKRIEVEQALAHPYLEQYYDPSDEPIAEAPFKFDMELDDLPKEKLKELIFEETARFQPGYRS

SH-SY5Y [25] = test: Neuroprotective activity against MPP+ induced cell death in human SH-SY5Y cells at 1 to 10 uM in presence of AM630; assay type: functional, cell-based; details: dose 1-10 µM
Summary of the method: (§10)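 Neuron-like SH-SY5Y co-treated for 24 h with 5 mM MPP+, compound and CB2 inverse agonist AM630 or antagonist SR144528 at 0.1, 1 or 10 μM; CB2 ligands also tested alone and with MPP+; cell death read-out; triplicates on three independent days.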

SH-SY5Y [26] = test: Neuroprotective activity against MPP+ induced cell death in human SH-SY5Y cells at 1 to 10 uM in presence of SR144528; assay type: functional, cell-based; details: dose 1-10 µM; summary of the method: as §10
[27] = biological target: Cannabinoid receptor 2 (Homo sapiens) (UniProt P34972); test: Activation of CB2 (unknown origin) expressed in CHO cells at 1 to 10 uM; assay type: cell-based; details: dose 1-10 µM
Sequence of Cannabinoid receptor 2 (Homo sapiens) (P34972 whole entry): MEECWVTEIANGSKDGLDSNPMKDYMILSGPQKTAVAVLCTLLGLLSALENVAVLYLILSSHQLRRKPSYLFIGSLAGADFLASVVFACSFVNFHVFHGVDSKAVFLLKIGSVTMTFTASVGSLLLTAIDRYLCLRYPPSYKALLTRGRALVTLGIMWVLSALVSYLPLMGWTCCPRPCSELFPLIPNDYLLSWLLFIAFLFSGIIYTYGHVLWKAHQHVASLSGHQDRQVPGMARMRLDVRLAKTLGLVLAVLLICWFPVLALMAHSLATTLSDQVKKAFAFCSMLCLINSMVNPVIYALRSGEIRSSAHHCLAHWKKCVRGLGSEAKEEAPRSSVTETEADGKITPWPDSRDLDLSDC
Summary of the method: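 cAMP quantified in CB2-transfected CHO cells after treatment; compound tested at 1 and 10 μM to detect direct receptor activation (commercial LeadHunter service).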

SMILES: c1ccc2c(c1)NC1(CCCCC1)c1c-2nc2ccccn12
- inhibition at 1 µM (SH-SY5Y [1]): 61.7%
- Activity (SH-SY5Y [2]): 12.2%
- Activity (SH-SY5Y [3]): 78.5%
- Activity (SH-SY5Y [4]): 64%
- Activity (SH-SY5Y [5]): 65.8%
- Activity (SH-SY5Y [6]): 57%
- Activity (SH-SY5Y [7]): 37.3%
- Activity (SH-SY5Y [8]): 52.7%
- Activity (SH-SY5Y [9]): 65.1%
- Activity (SH-SY5Y [10]): 58.7%
- Activity (SH-SY5Y [11]): 59.1%
- inhibition at 1 µM (SH-SY5Y [12]): 59.9%
- inhibition at 1 µM (SH-SY5Y [13]): 70.6%
- IC50 (Acetylcholinesterase): 34 µM
- IC50 (Cholinesterase): 19.8 µM
- Ratio IC50 [14]: 1.72

SMILES: CC1(C)Nc2ccccc2-c2nc3ccccn3c21
- inhibition at 10 µM (SH-SY5Y [15]): 41.3%
- Activity (SH-SY5Y [2]): 14.6%
- Activity (SH-SY5Y [3]): 98.7%
- Activity (SH-SY5Y [4]): 83.1%
- Activity (SH-SY5Y [5]): 57.8%
- Activity (SH-SY5Y [6]): 96.7%
- Activity (SH-SY5Y [7]): 39.7%
- Activity (SH-SY5Y [8]): 26.2%
- Activity (SH-SY5Y [16]): 50.2%
- Activity (SH-SY5Y [9]): Active
- Activity (SH-SY5Y [17]): 37.9%
- Activity (SH-SY5Y [10]): 58.8%
- Activity (SH-SY5Y [11]): 64.2%
- Activity (SH-SY5Y [18]): 48.8%
- Activity (SH-SY5Y [19]): Active
- inhibition at 10 µM (SH-SY5Y [20]): 44.4%
- inhibition (SH-SY5Y [21]): Active
- inhibition at 10 µM (SH-SY5Y [22]): 66.8%
- inhibition (SH-SY5Y [23]): Active
- inhibition [24]: Active
- IC50 (Acetylcholinesterase): 47.9 µM
- IC50 (Cholinesterase): 28.5 µM
- Ratio IC50 [14]: 1.68
- Activity (SH-SY5Y [25]): inactive
- Activity (SH-SY5Y [26]): inactive
- Activity [27]: inactive
